Measured values reported in ChEMBL document CHEMBL4020714, “Design, synthesis, and evaluation of curcumin derivatives as Nrf2 activators and cytoprotectors against oxidative death” (Eur J Med Chem, 2017).
Active and inactive are the calls of the source. The calls are words filed in the database; no cut-off is given here.

Experiments:
Assay type in all cases: cell-based
[1] = target: T1, Nuclear factor erythroid 2-related factor 2 (Homo sapiens) (UniProt Q16236); test: Activation of Nrf2 in human HepG2 cells assessed as increase in GCLC expression level after 24 hrs by Western blot analysis
T1 sequence (whole entry): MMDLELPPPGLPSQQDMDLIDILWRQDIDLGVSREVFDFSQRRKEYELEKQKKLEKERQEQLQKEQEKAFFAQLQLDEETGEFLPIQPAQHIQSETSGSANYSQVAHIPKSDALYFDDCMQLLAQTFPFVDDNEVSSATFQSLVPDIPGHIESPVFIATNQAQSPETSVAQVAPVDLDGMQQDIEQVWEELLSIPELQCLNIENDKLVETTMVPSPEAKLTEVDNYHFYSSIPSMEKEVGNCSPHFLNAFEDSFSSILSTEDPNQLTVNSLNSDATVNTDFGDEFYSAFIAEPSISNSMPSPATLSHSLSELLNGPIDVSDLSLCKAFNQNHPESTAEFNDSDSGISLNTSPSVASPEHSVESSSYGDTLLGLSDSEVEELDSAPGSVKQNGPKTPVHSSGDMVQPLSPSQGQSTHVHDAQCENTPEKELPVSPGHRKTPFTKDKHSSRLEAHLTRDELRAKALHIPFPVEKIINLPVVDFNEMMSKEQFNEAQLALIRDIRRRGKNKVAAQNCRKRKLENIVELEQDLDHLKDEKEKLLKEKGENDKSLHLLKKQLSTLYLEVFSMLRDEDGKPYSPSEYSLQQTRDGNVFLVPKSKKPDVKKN
Summary of the method: (§1)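 HepG2 cells (2×10^6/well) treated at the indicated concentrations and times. Whole-cell lysates, or nuclear and cytoplasmic fractions, are prepared and quantified by BCA. Samples are run at 40 μg/lane on 12% SDS-PAGE, transferred to nitrocellulose, probed with specific antibodies and HRP secondary (1/5000), and detected by ECL. Where used, LY294002 (15 μM), SP600125 (25 μM) or DTT (400 μM) is added 1 h before compound.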

[2] = target: T1, Nuclear factor erythroid 2-related factor 2 (Homo sapiens); test: Activation of Nrf2 in human HepG2 cells assessed as increase in HO-1 expression level after 3 hrs by Western blot analysis; summary of the method: as §1
HepG2 = test: Cytotoxicity against human HepG2 cells assessed as reduction in cell viability at 5 uM after 24 hrs by MTT assay; conditions: hepg2, 24 h
Summary of the method: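 MTT viability in HepG2 cells (5×10^3/well) after 24 h exposure to compound at 5 μM. Formazan dissolved in DMSO and absorbance read at 570 nm. Mean ± SD of three independent experiments.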

[3] = target: T1, Nuclear factor erythroid 2-related factor 2 (Homo sapiens); test: Activation of Nrf2 in human HepG2 cells assessed as increase in HO-1 expression level after 24 hrs by Western blot analysis; summary of the method: as §1

Activity [1]: Dose-dependent effect | Activity [2]: Active | Activity [3]: Dose-dependent effect
SMILES: CC(C)(C(=O)/C=C/c1ccc(O)c(O)c1)C(=O)/C=C/c1ccc(O)c(O)c1
Activity (HepG2): Non-Toxic
